Laboratory results: ChEMBL document CHEMBL3351676, “Polyyne hybrid compounds from Notopterygium incisum with peroxisome proliferator-activated receptor gamma agonistic effects” (J Nat Prod, 2014)
Activity calls are given as the source filed them. The rule behind the calls is not given here.

Experiments:
RAW264.7 = test: Inhibition of LPS and IFNgamma-induced nitric oxide production in mouse RAW264.7 cells incubated for 16 hrs by Griess assay; assay type: functional, cell-based
Summary of the method: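 RAW 264.7 macrophages stimulated with LPS plus IFN-γ to induce iNOS. Compounds dissolved in DMSO and diluted in PBS. Nitrite in supernatants measured by Griess assay against a sodium nitrite standard curve after 16 h. Activity expressed relative to LPS/IFN-γ/0.1% DMSO control; L-NMMA as positive control. Eight concentrations, at least three independent experiments, each in duplicate.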

[1] = target: T1, Peroxisome proliferator-activated receptor gamma (Homo sapiens) (UniProt P37231); test: Agonist activity at human PPARgamma expressed in HEK293 cells assessed as induction of receptor activation at 10 uM incubated for 18 hrs by luciferase reporter gene assay relative to untreated control; assay type: cell-based
T1 sequence (whole entry): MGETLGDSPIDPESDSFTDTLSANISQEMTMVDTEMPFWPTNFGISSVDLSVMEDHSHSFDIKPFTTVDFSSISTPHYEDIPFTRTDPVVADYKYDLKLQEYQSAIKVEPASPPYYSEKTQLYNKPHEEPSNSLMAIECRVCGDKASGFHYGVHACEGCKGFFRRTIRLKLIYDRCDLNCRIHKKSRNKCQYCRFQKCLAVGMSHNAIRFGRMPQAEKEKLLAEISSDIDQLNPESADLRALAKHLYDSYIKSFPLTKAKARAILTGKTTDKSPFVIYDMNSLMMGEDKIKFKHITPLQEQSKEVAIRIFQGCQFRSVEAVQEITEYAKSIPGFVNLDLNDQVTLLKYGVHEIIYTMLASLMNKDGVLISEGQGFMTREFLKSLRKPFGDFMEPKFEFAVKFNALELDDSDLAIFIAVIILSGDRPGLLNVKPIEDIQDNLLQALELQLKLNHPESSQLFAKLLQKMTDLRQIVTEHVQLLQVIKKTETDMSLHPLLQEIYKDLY
Summary of the method: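 HEK-293 cells in DMEM with 10% FBS, transfected by calcium phosphate with human PPARγ1 plasmid, tk-PPREx3-luc reporter and pEGFP-N1. After 6 h, replated in phenol-red-free DMEM with charcoal-stripped FBS. Treated 18 h; DMSO ≤0.1% as solvent control. Firefly luciferase luminescence normalized to EGFP fluorescence per well.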

Compound: C=C[C@H](C#CC#C[C@@H](O)/C=C\CCCCCCC)O[C@]1(C)CC[C@@H](O)[C@]2(C)CC[C@@H](C(C)C)[C@@H](O)[C@H]21
- inhibition (RAW264.7): inactive

Compound: C=C[C@H]1OCc2cc3cc(OC)c(O)cc3c(C#C[C@@H](O)/C=C\CCCCCCC)c21
- inhibition (RAW264.7): inactive

Compound: C=C[C@@H](O)C#CC#C[C@H](/C=C\CCCCCCC)O[C@]1(C)CC[C@@H](O)[C@]2(C)CC[C@@H](C(C)C)[C@@H](O)[C@H]21
- Activity [1]: inactive
- inhibition (RAW264.7): inactive

Compound: C=C[C@H](C#CC#C[C@@H](O)/C=C\CCCCCCC)O[C@]1(C)CCC[C@]2(C)CC[C@@H](C(C)(C)O)C[C@H]21
- inhibition (RAW264.7): inactive

Compound: C=C[C@H](C#CC#C[C@@H](O)/C=C\CCCCCCC)O[C@]1(C)CC[C@@H](O)[C@]2(C)CC[C@H](C(C)C)[C@H](O)[C@H]21
- Activity [1]: inactive
- inhibition (RAW264.7): inactive

Compound: C=C[C@@H](O)C#CC#C[C@H](/C=C\CCCCCCC)O[C@]1(C)CC[C@@H](O)[C@]2(C)CC[C@H](C(C)C)[C@H](O)[C@H]21
- Activity [1]: inactive
- inhibition (RAW264.7): inactive

Compound: C=C[C@@H](O)C#Cc1c2c(cc3cc(OC)c(O)cc13)CO[C@H]2/C=C\CCCCCCC
- Activity [1]: inactive
- inhibition (RAW264.7): inactive

Compound: C=C[C@@H](O)C#CC#C[C@H](/C=C\CCCCCCC)O[C@]1(C)CC[C@@H](C(C)C)[C@@H](O)[C@@H]2[C@@](C)(O)CC[C@]21O
- Activity [1]: inactive
- inhibition (RAW264.7): inactive

Compound: C=C[C@@H](O)C#CC#C[C@H](/C=C\CCCCCCC)O[C@]1(C)CCC[C@]2(C)CC[C@@H](C(C)(C)O)C[C@H]21
- inhibition (RAW264.7): inactive

Compound: C=C[C@H](C#CC#C[C@@H](O)/C=C\CCCCCCC)O[C@]1(C)CC[C@@H](C(C)C)[C@@H](O)[C@@H]2[C@@](C)(O)CC[C@]21O
- Activity [1]: inactive
- inhibition (RAW264.7): inactive
